Laboratory results: ChEMBL document CHEMBL4706651, “Peripheral Selective Oxadiazolylphenyl Alanine Derivatives as Tryptophan Hydroxylase 1 Inhibitors for Obesity and Fatty Liver Disease” (J Med Chem, 2021)
The source made the active and inactive calls. The calls are words filed in the database; no cut-off is given here.

Tests used:
[1] = system: Mus musculus; experiment: Anti-obesity activity in C57BL/6J mouse model of diet-induced obesity assessed as suppression of 5-HT levels in brain at 10 mg/kg, ip dosed daily for 1 week by LC-MS/MS analysis; format: functional, organism-based; conditions: time 1.0 weeks
[2] = system: Mus musculus; experiment: Anti-obesity activity in C57BL/6J mouse model of diet-induced obesity assessed as suppression of 5-HT levels in serum at 10 mg/kg, ip dosed daily for 8 weeks by LC-MS/MS analysis; format: functional, organism-based
Procedure, shortened: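 C57BL/6J mice, 12 weeks old, on high-fat diet (60% fat calories) were dosed daily ip with vehicle or 10 mg/kg for eight weeks. Serum was isolated from cardiac-puncture blood and 5-HT was quantified by LC-MS/MS. n = 5/group; means SEM.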

[3] = system: Mus musculus; experiment: Anti-obesity activity in C57BL/6J mouse model of diet-induced obesity assessed as suppression of body weight gain at 10 mg/kg, ip dosed daily for 8 weeks […]; format: functional, organism-based
[4] = system: Mus musculus; experiment: Anti-obesity activity in overnight fasted C57BL/6J mouse model of diet-induced obesity assessed as improvement in glucose tolerance at 1 to 10 mg/kg, ip by intraperitoneal glucose tolerance test; format: functional, organism-based; conditions: dose 1-10 mg/kg
Procedure, shortened: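 Twelve-week-old C57BL/6J mice were given daily ip vehicle or 1, 5 or 10 mg/kg for 8 weeks on high-fat diet. After fasting (16 h per legend; "overnight" in methods), they received 2 g/kg D-glucose ip, and blood glucose was read with a glucometer. n = 6/group.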

[5] = system: Mus musculus; experiment: Anti-obesity activity in C57BL/6J mouse model of diet-induced obesity assessed as reduction in adipose tissues by measuring eWAT at 10 mg/kg, ip dosed daily for 8 weeks; format: functional, organism-based
Procedure, shortened: (§1)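 After eight weeks of daily ip dosing at 10 mg/kg with high-fat diet (60% fat calories) in C57BL/6J mice starting at 12 weeks, gross appearance of dissected eWAT, iWAT and BAT was photographed against a 1 cm × 1 cm grid.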

[6] = system: Mus musculus; experiment: Anti-obesity activity in C57BL/6J mouse model of diet-induced obesity assessed as reduction in adipose tissues by measuring iWAT at 10 mg/kg, ip dosed daily for 8 weeks; format: functional, organism-based; procedure, shortened: as §1
[7] = system: Mus musculus; experiment: Anti-obesity activity in C57BL/6J mouse model of diet-induced obesity assessed as reduction in adipose tissues by measuring BAT at 10 mg/kg, ip dosed daily for 8 weeks; format: functional, organism-based; procedure, shortened: as §1
[8] = system: Mus musculus; experiment: Anti-obesity activity in C57BL/6J mouse model of diet-induced obesity assessed as reduction in adipocyte size in eWAT at 10 mg/kg, ip dosed daily for 8 weeks by H and E staining based histological analysis; format: functional, organism-based
Procedure, shortened: (§2)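 C57BL/6J mice, 12 weeks old, given daily ip vehicle or drug during 8 weeks of high-fat diet (60% fat calories). Sacrificed after 6 h fasting. Five-micron paraffin sections of eWAT, iWAT and BAT were deparaffinized and stained with H&E. Crown-like structures, adipocyte size, lipid droplets and multilocular cells were assessed. Scale bar 100 μm.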

[9] = system: Mus musculus; experiment: Anti-obesity activity in C57BL/6J mouse model of diet-induced obesity assessed as reduction in adipocyte size in iWAT at 10 mg/kg, ip dosed daily for 8 weeks by H and E staining based histological analysis; format: functional, organism-based; procedure, shortened: as §2
[10] = system: Mus musculus; experiment: Anti-obesity activity in C57BL/6J mouse model of diet-induced obesity assessed as increase in multilocular adipocytes at 10 mg/kg, ip dosed daily for 8 weeks by H and E staining based histological analysis; format: functional, organism-based; procedure, shortened: as §2
[11] = system: Mus musculus; experiment: Anti-obesity activity in C57BL/6J mouse model of diet-induced obesity assessed as increase in VO2 at 10 mg/kg, ip dosed daily for 8 weeks by indirect calorimetry; format: functional, organism-based
Procedure, shortened: (§3)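 Daily ip dosing of C57BL/6J mice on high-fat diet (60% fat calories), starting at 12 weeks of age, for eight weeks. Mice were housed singly in an eight-chamber open-circuit indirect calorimetry system and monitored for 72 h in the fed state. VO2 and VCO2 were recorded. RER = VCO2/VO2; heat production = (3.185 + 1.232 × RER) × VO2. n = 5/group; means SEM.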

[12] = system: Mus musculus; experiment: Anti-obesity activity in C57BL/6J mouse model of diet-induced obesity assessed as increase in VCO2 at 10 mg/kg, ip dosed daily for 8 weeks by indirect calorimetry; format: functional, organism-based; procedure, shortened: as §3
[13] = system: Mus musculus; experiment: Anti-obesity activity in C57BL/6J mouse model of diet-induced obesity assessed as increase in heat production at 10 mg/kg, ip dosed daily for 8 weeks by indirect calorimetry; format: functional, organism-based; procedure, shortened: as §3
[14] = system: Mus musculus; experiment: Anti-obesity activity in C57BL/6J mouse model of diet-induced obesity assessed as effect on RER at 10 mg/kg, ip dosed daily for 8 weeks by indirect calorimetry; format: functional, organism-based; procedure, shortened: as §3
[15] = system: Mus musculus; experiment: Anti-obesity activity in C57BL/6J mouse model of diet-induced obesity assessed as induction of thermogenic activity by measuring increase in Ucp1 mRNA expression in iWAT at 10 mg/kg, ip dosed daily for 8 weeks by RT-PCR analysis; format: functional, organism-based
Procedure, shortened: (§4)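 C57BL/6J mice fed a 60% fat-calorie diet from 12 weeks of age, dosed ip daily for eight weeks. For Ucp1 mRNA, total RNA was extracted from BAT or iWAT with TRIzol and analysed by quantitative RT-PCR as relative expression. UCP1 protein was detected by immunohistochemistry on five-micron paraffin sections. n = 5/group.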

[16] = system: Mus musculus; experiment: Anti-obesity activity in C57BL/6J mouse model of diet-induced obesity assessed as induction of thermogenic activity by measuring increase in Ucp1 protein expression in BAT at 10 mg/kg, ip dosed daily for 8 weeks immunohistochemistry; format: functional, organism-based; procedure, shortened: as §4
[17] = system: Mus musculus; experiment: Anti-hepatic steatosis activity in C57BL/6J mouse model of diet-induced obesity assessed as reduction in plasma TG level at 10 mg/kg, ip dosed daily for 8 weeks colorimetry; format: functional, organism-based
[18] = system: Mus musculus; experiment: Anti-hepatic steatosis activity in C57BL/6J mouse model of diet-induced obesity assessed as reduction in plasma cholesterol level at 10 mg/kg, ip dosed daily for 8 weeks colorimetry; format: functional, organism-based
[19] = Stability in rat liver microsomes assessed as parent compound remaining level after 30 mins; format: ADME, Microsome; conditions: read-out: Stabilty
[20] = Stability in human liver microsomes assessed as parent compound remaining level after 30 mins; format: ADME, Microsome; conditions: read-out: Stabilty
[21] = biological target: CYP2C9 (Homo sapiens, UniProt P11712); experiment: Inhibition of CYP2C9 (unknown origin) at 10 uM relative to control; format: ADME
[22] = biological target: CYP2D6 (Homo sapiens, UniProt P10635); experiment: Inhibition of CYP2D6 (unknown origin) at 10 uM relative to control; format: ADME
[23] = biological target: hERG (KCNH2) (Homo sapiens, UniProt Q12809); experiment: Inhibition of human ERG at 10 uM relative to control
[24] = Drug level in ICR mouse plasma at 10 mg/kg, ip after 1 hr; format: ADME, organism-based
Procedure, shortened: (§5)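 Male ICR mice received 10 mg/kg ip in DMSO/PEG400/saline 5:40:55 (v/v/v), 5 mL/kg. At 1 h, heart blood was spun to plasma. Mice were perfused with heparinized saline, and brains were homogenized in 3 volumes PBS. Analyte was quantified by LC-MS/MS. Brain quantification limit 31.3 ng/g. n = 3; mean SD.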

[25] = Drug level in ICR mouse brain at 10 mg/kg, ip after 1 hr; format: ADME, organism-based; conditions: read-out: Drug uptake; procedure, shortened: as §5

Sequence of CYP2D6 (P10635 whole entry): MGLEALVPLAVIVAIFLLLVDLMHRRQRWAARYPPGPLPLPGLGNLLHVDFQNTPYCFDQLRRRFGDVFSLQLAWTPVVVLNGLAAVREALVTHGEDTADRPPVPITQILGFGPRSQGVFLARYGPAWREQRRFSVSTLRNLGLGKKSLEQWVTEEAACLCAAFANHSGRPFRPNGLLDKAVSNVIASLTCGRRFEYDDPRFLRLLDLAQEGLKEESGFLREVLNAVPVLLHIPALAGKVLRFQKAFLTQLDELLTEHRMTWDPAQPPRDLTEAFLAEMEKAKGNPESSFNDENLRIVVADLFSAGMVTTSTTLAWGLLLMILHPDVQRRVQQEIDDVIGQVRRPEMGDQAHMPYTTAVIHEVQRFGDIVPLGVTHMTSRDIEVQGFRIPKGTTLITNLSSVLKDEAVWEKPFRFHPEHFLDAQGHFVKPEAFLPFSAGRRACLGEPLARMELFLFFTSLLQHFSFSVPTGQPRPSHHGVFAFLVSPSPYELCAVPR
Sequence of CYP2C9 (P11712 whole entry): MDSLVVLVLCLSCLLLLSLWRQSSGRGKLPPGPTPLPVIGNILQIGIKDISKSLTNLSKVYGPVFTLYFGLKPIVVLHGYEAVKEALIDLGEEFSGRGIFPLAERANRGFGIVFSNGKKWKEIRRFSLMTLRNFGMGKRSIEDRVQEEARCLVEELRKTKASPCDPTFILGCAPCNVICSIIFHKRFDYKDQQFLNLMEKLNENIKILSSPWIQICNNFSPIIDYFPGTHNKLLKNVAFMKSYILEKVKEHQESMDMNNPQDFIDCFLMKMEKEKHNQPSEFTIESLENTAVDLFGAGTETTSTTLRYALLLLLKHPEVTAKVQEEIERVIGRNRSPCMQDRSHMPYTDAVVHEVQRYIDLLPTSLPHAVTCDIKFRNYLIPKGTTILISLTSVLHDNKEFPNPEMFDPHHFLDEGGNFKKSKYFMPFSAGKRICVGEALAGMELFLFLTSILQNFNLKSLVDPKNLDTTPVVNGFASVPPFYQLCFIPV
Sequence of hERG (KCNH2) (Q12809 whole entry): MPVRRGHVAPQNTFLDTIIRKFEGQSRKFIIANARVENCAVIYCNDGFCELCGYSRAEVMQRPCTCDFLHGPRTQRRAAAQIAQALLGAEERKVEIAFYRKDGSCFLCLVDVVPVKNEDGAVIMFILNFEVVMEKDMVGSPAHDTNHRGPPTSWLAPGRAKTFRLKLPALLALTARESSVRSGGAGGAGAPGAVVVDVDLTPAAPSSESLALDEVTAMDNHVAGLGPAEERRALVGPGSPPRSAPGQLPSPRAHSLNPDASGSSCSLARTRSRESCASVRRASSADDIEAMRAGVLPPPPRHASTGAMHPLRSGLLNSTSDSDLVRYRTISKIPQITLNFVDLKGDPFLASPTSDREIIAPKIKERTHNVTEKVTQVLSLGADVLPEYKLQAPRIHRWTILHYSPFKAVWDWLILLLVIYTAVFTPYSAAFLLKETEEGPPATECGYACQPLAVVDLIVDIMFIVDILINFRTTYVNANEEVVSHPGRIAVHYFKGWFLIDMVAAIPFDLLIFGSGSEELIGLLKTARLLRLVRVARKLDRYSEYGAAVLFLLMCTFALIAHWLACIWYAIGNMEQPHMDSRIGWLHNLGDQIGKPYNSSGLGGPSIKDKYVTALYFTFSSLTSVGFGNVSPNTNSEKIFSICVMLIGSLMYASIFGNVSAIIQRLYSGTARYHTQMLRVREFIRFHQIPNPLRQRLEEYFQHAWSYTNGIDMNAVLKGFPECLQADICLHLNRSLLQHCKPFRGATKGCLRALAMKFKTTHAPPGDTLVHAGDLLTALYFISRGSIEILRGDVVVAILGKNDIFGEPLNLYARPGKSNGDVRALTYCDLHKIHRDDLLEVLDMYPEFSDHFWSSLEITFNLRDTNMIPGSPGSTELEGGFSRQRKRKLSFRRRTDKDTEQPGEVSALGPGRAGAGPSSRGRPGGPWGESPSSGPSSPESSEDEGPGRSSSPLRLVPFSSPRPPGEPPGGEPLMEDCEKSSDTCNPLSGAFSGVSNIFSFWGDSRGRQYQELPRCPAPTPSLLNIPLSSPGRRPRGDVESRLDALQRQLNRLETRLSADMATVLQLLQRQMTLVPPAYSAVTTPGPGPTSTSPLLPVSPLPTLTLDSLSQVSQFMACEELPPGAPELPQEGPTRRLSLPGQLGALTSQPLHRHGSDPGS

remaining at 0.5 h [19]: 85% | remaining at 0.5 h [20]: 92% | inhibition at 10 µM [21]: < 1% | inhibition at 10 µM [22]: < 1% | concentration at 1 h [24]: 3110 ng/mL | concentration at 1 h [25]: < 31.3 ng/g
Compound: COc1ccc(-c2nc(-c3ccc(C[C@H](N)C(=O)O)cc3)no2)cc1-c1ccc(O)cc1.Cl
Activity [1]: inactive | Activity [2]: Active | Activity [3]: Active | Activity [4]: Dose-dependent effect | Activity [5]: Active | Activity [6]: Active | Activity [7]: Active | Activity [8]: Active | Activity [9]: Active | Activity [10]: Active | Activity [11]: Active | Activity [12]: Active | Activity [13]: Active | Activity [14]: inactive | Activity [15]: Active | Activity [16]: Active | Activity [17]: Active | Activity [18]: Active | inhibition at 10 µM [23]: 24.3%
